ChEMBL document CHEMBL4825703, “Investigation of 3-sulfamoyl coumarins against cancer-related IX and XII isoforms of human carbonic anhydrase as well as cancer cells leads to the discovery of 2-oxo-2H-benzo[h]chromene-3-sulfonamide - A new caspase-activating proapoptotic agent” (Eur J Med Chem, 2021)
Calls of active or inactive are those of the source. The calls are words filed in the database; no cut-off is given here.

Legend:
Carbonic anhydrase 9 = Carbonic anhydrase 9 (Homo sapiens, UniProt Q16790); test: Inhibition of human carbonic anhydrase 9 assessed as inhibition constant incubated for 15 mins prior to testing by phenol red based stopped-flow CO2 hydration assay
U-87 MG [1] = test: Antiproliferative activity against human U-87 MG cells assessed as cell growth inhibition at 30 to 100 uM measured after 24 hrs under CoCl2-induced hypoxic condition by MTT assay; type: functional, cell-based; conditions: U-87MG ATCC, dose 30-100 µM
hTERT-BJ [2] = test: Cytotoxicity against human TERT-Bj-5ta cells assessed as reduction in cell viability at 300 uM measured after 24 hrs under CoCl2- induced hypoxic condition by MTT assay relative to control; type: cell-based
A-431 [3] = test: Induction of apoptosis in human A-431 cells assessed as early apoptotic cells at 20 uM incubated for 24 hrs by annexin-V/FITC and propidium iodide based staining based flow cytometry (Rvb= 6.10 %); type: functional
A-431 [4] = test: Induction of apoptosis in human A-431 cells assessed as viable cells at 10 uM incubated for 24 hrs by annexin-V/FITC and propidium iodide based staining based flow cytometry (Rvb= 90.70 %); type: functional; conditions: read-out: Activity
A-431 [5] = test: Induction of apoptosis in human A-431 cells assessed as early apoptotic cells at 25 uM incubated for 24 hrs by annexin-V/FITC and propidium iodide based staining based flow cytometry (Rvb= 6.10 %); type: functional
A-431 [6] = test: Induction of apoptosis in human A-431 cells assessed as dead cells at 5 uM incubated for 24 hrs by annexin-V/FITC and propidium iodide based staining based flow cytometry (Rvb= 0.14 %); type: functional
A-431 [7] = test: Induction of apoptosis in human A-431 cells assessed as viable cells at 25 uM incubated for 24 hrs by annexin-V/FITC and propidium iodide based staining based flow cytometry (Rvb= 90.70 %); type: functional; conditions: read-out: Activity
A-431 [8] = test: Induction of apoptosis in human A-431 cells assessed as late apoptotic cells at 15 uM incubated for 24 hrs by annexin-V/FITC and propidium iodide based staining based flow cytometry (Rvb= 3.06 %); type: functional
[9] = Antiproliferative activity against human WI-26 AV4 cells assessed as reduction in cell viability measured after 24 hrs by MTT assay; conditions: WI-26 AV4, 24 h
[10] = Antiproliferative activity against human WI-26 AV4 cells assessed as reduction in cell viability measured after 72 hrs by MTT assay; conditions: WI26VA4, 72 h
A-431 [11] = test: Induction of apoptosis in human A-431 cells assessed as early apoptotic cells at 10 uM incubated for 24 hrs by annexin-V/FITC and propidium iodide based staining based flow cytometry (Rvb= 6.10 %); type: functional
A-431 [12] = test: Induction of apoptosis in human A-431 cells assessed as viable cells at 5 uM incubated for 24 hrs by annexin-V/FITC and propidium iodide based staining based flow cytometry (Rvb= 90.70 %); type: functional; conditions: read-out: Activity
A-431 [13] = test: Induction of apoptosis in human A-431 cells assessed as late apoptotic cells at 5 uM incubated for 24 hrs by annexin-V/FITC and propidium iodide based staining based flow cytometry (Rvb= 3.06 %); type: functional
A-431 [14] = test: Antiproliferative activity against human A-431 cells assessed as cell survival rate at 100 uM measured after 24 hrs under CoCl2-induced hypoxic condition by MTT assay relative to control; type: functional; conditions: read-out: Survival
Summary of the method: (§1)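 MTT end-point assay. MTT (5 mg/mL in PBS) added for 4 h, formazan dissolved in DMSO, absorbance read at 560 nm. Viability given as % of untreated control (100%); mean ± SEM of three experiments.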

A-431 [15] = test: Induction of apoptosis in human A-431 cells assessed as activation of caspase 3/7 measured after 24 hrs by CellEvent caspase 3/7 green detection reagent based assay; type: functional, cell-based
Summary of the method: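 Subconfluent cells in 6-well plates exposed to compound (5–25) for 24 h at 37 °C, 5% CO₂. Cells washed in PBS and resuspended at 1 × 10^6/mL. CellEvent caspase-3/7 green reagent added at 4 final, incubated 30 min at 37 °C, then analysed by flow cytometry within 20 min.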

Carbonic anhydrase 2 = Carbonic anhydrase 2 (Homo sapiens, UniProt P00918); test: Inhibition of human carbonic anhydrase 2 assessed as inhibition constant incubated for 15 mins prior to testing by phenol red based stopped-flow CO2 hydration assay
hTERT-BJ [16] = test: Cytotoxicity against human TERT-Bj-5ta cells assessed as reduction in cell viability at measured after 24 hrs under CoCl2- induced hypoxic condition by MTT assay; type: cell-based
A-431 [17] = test: Antiproliferative activity against human A-431 cells assessed as reduction in cell viability measured after 48 hrs by MTT assay; conditions: A-431, 48 h
A-431 [18] = test: Induction of apoptosis in human A-431 cells assessed as dead cells at 20 uM incubated for 24 hrs by annexin-V/FITC and propidium iodide based staining based flow cytometry (Rvb= 0.14 %); type: functional
A-431 [19] = test: Induction of apoptosis in human A-431 cells assessed as dead cells at 25 uM incubated for 24 hrs by annexin-V/FITC and propidium iodide based staining based flow cytometry (Rvb= 0.14 %); type: functional
A-431 [20] = test: Antiproliferative activity against human A-431 cells assessed as reduction in cell viability measured after 72 hrs by MTT assay; conditions: A-431, 72 h
A-431 [21] = test: Induction of apoptosis in human A-431 cells assessed as late apoptotic cells at 10 uM incubated for 24 hrs by annexin-V/FITC and propidium iodide based staining based flow cytometry (Rvb= 3.06 %); type: functional
A-431 [22] = test: Induction of apoptosis in human A-431 cells assessed as early apoptotic cells at 15 uM incubated for 24 hrs by annexin-V/FITC and propidium iodide based staining based flow cytometry (Rvb= 6.10 %); type: functional
[23] = Antiproliferative activity against human WI-26 AV4 cells assessed as reduction in cell viability measured after 48 hrs by MTT assay; conditions: WI-26 AV4, 48 h
A-431 [24] = test: Induction of apoptosis in human A-431 cells assessed as late apoptotic cells at 25 uM incubated for 24 hrs by annexin-V/FITC and propidium iodide based staining based flow cytometry (Rvb= 3.06 %); type: functional
A-431 [25] = test: Antiproliferative activity against human A-431 cells assessed as reduction in cell viability measured after 24 hrs by MTT assay; conditions: A-431, 24 h
A-431 [26] = test: Induction of apoptosis in human A-431 cells assessed as viable cells at 15 uM incubated for 24 hrs by annexin-V/FITC and propidium iodide based staining based flow cytometry (Rvb= 90.70 %); type: functional; conditions: read-out: Activity
A-431 [27] = test: Induction of apoptosis in human A-431 cells assessed as dead cells at 15 uM incubated for 24 hrs by annexin-V/FITC and propidium iodide based staining based flow cytometry (Rvb= 0.14 %); type: functional
A-431 [28] = test: Induction of apoptosis in human A-431 cells assessed as late apoptotic cells at 20 uM incubated for 24 hrs by annexin-V/FITC and propidium iodide based staining based flow cytometry (Rvb= 3.06 %); type: functional
A-431 [29] = test: Antiproliferative activity against human A-431 cells assessed as cell survival rate at 300 uM measured after 24 hrs under CoCl2-induced hypoxic condition by MTT assay relative to control; type: functional; conditions: read-out: Survival; summary of the method: as §1
A-431 [30] = test: Induction of apoptosis in human A-431 cells assessed as dead cells at 10 uM incubated for 24 hrs by annexin-V/FITC and propidium iodide based staining based flow cytometry (Rvb= 0.14 %); type: functional
A-431 [31] = test: Induction of apoptosis in human A-431 cells assessed as early apoptotic cells at 5 uM incubated for 24 hrs by annexin-V/FITC and propidium iodide based staining based flow cytometry (Rvb= 6.10 %); type: functional
U-87 MG [32] = test: Antiproliferative activity against human U-87 MG cells assessed as cell survival rate at 300 uM measured after 24 hrs under CoCl2-induced hypoxic condition by MTT assay relative to control; type: functional, U-87MG ATCC; conditions: read-out: Survival; summary of the method: as §1
A-431 [33] = test: Induction of apoptosis in human A-431 cells assessed as viable cells at 20 uM incubated for 24 hrs by annexin-V/FITC and propidium iodide based staining based flow cytometry (Rvb= 90.70 %); type: functional; conditions: read-out: Activity
RT-4 = test: Antiproliferative activity against human RT-4 cells assessed as cell survival rate at 300 uM measured after 24 hrs under CoCl2-induced hypoxic condition by MTT assay relative to control; type: functional; conditions: read-out: Survival; summary of the method: as §1

COc1ccc2oc(=O)c(S(N)(=O)=O)cc2c1
Ki (Carbonic anhydrase 9): 58.1 nM
growth inhibition (GI) (U-87 MG [1]): inactive
Activity (hTERT-BJ [2]): 70.97%

Cc1cc(C)c2cc(S(N)(=O)=O)c(=O)oc2c1
Ki (Carbonic anhydrase 9): 825 nM
growth inhibition (GI) (U-87 MG [1]): inactive

NS(=O)(=O)c1cc2c(ccc3ccccc32)oc1=O
Activity (A-431 [3]): 15.93%
viability at 10 µM (A-431 [4]): 88.4%
Activity (A-431 [5]): 18.56%
Ki (Carbonic anhydrase 9): 6370 nM
Activity (A-431 [6]): 0.48%
viability at 25 µM (A-431 [7]): 78.7%
Activity (A-431 [8]): 1.7%
IC50 [9]: 41.7 µM
growth inhibition (GI) (U-87 MG [1]): inactive
IC50 [10]: > 350 µM
Activity (A-431 [11]): 9.25%
viability at 5 µM (A-431 [12]): 92.8%
Activity (A-431 [13]): 2.79%
viability at 100 µM (A-431 [14]): 73%
Activity (A-431 [15]): Dose-Dependent Effect
Ki (Carbonic anhydrase 2): > 100 µM
Activity (hTERT-BJ [16]): Non-Toxic
IC50 (A-431 [17]): 25.9 µM
Activity (A-431 [18]): 0.25%
Activity (A-431 [19]): 0.41%
IC50 (A-431 [20]): 70.1 µM
Activity (A-431 [21]): 1.99%
Activity (A-431 [22]): 12.52%
IC50 [23]: 84.5 µM
Activity (A-431 [24]): 2.31%
IC50 (A-431 [25]): 9.73 µM
viability at 15 µM (A-431 [26]): 85.5%
Activity (A-431 [27]): 0.24%
Activity (A-431 [28]): 2.65%
viability at 300 µM (A-431 [29]): 23.4%
Activity (A-431 [30]): 0.34%
Activity (A-431 [31]): 3.89%
viability at 300 µM (U-87 MG [32]): 67.9%
viability at 20 µM (A-431 [33]): 81.2%

COc1cccc2cc(S(N)(=O)=O)c(=O)oc12
Ki (Carbonic anhydrase 9): 87.9 nM
growth inhibition (GI) (U-87 MG [1]): inactive

NS(=O)(=O)c1cc2cc(Br)ccc2oc1=O
Ki (Carbonic anhydrase 9): 317 nM
IC50 [9]: 76.6 µM
growth inhibition (GI) (U-87 MG [1]): inactive
IC50 [10]: 21.5 µM
Activity (hTERT-BJ [16]): Non-Toxic
IC50 (A-431 [17]): 24.7 µM
IC50 (A-431 [20]): 49.2 µM
IC50 [23]: 42.1 µM
IC50 (A-431 [25]): 38.4 µM
viability at 300 µM (RT-4): 19.7%
viability at 300 µM (A-431 [29]): 39.3%

NS(=O)(=O)c1cc2cccc(O)c2oc1=O
Ki (Carbonic anhydrase 9): 98.7 nM
growth inhibition (GI) (U-87 MG [1]): inactive
Activity (hTERT-BJ [2]): 54.76%
viability at 300 µM (RT-4): 19.7%
viability at 300 µM (U-87 MG [32]): 67.7%

NS(=O)(=O)c1cc2cc(Cl)ccc2oc1=O
Ki (Carbonic anhydrase 9): 177 nM
IC50 [9]: 89.2 µM
growth inhibition (GI) (U-87 MG [1]): inactive
IC50 [10]: 5.87 µM
Activity (hTERT-BJ [16]): Non-Toxic
IC50 (A-431 [17]): 29.1 µM
IC50 (A-431 [20]): 57.8 µM
IC50 [23]: 45.1 µM
IC50 (A-431 [25]): 51.9 µM
viability at 300 µM (RT-4): 19.7%
viability at 300 µM (A-431 [29]): 36.5%

COc1cccc2oc(=O)c(S(N)(=O)=O)cc12
Ki (Carbonic anhydrase 9): 2980 nM
growth inhibition (GI) (U-87 MG [1]): inactive
